{"data": "Published values gathered from unrelated publications", "Si": "Sucrase-isomaltase, intestinal (Si, Rattus norvegicus, UniProt P23739)", "NR3C1": "Glucocorticoid receptor (NR3C1, Homo sapiens, UniProt P04150)", "TYR": "Tyrosinase (TYR, Homo sapiens, UniProt P14679)", "PIK3C3": "Phosphatidylinositol 3-kinase catalytic subunit type 3 (PIK3C3, Homo sapiens, UniProt Q8NEB9)", "Abl2": "Abl2 (Mus musculus, UniProt Q4JIM5)", "ESR1": "Estrogen receptor (ESR1, Homo sapiens, UniProt P03372)", "note": "Compare with care: the assays were run in different laboratories."}
{"Compound": "O=c1c(O[C@@H]2O[C@H](CO)[C@@H](O)[C@H](O)[C@H]2O)c(-c2ccc(O)c(O)c2)oc2cc(O)cc(O)c12", "target": "Si", "read-out": "enzyme activity", "action": "inhibitor", "concentration": "25 µg/mL", "inhibition": "21.4%"}
{"Compound": "Oc1cccc(Nc2nc(-c3ccc(F)cc3F)cs2)c1", "target": "NR3C1", "read-out": "cell-free assay", "concentration": "10 µM", "inhibition": "21.6%"}
{"Compound": "Cc1ccc(C(C)C)cc1NC(=O)COC(=O)/C=C/c1ccc(O)cc1", "target": "TYR", "read-out": "enzyme activity", "action": "inhibitor", "concentration": "50 µg/mL", "inhibition": "55.8%"}
{"Compound": "O=c1c(O[C@@H]2O[C@@H](CO)[C@H](O)[C@H]2O)c(-c2ccc(O)c(O)c2)oc2cc(O)cc(O)c12", "target": "Si", "read-out": "enzyme activity", "action": "inhibitor", "concentration": "50 µg/mL", "inhibition": "31.5%"}
{"Compound": "Cc1ccc(C(C)C)cc1NC(=O)COC(=O)/C=C/c1ccccc1", "target": "TYR", "read-out": "enzyme activity", "action": "inhibitor", "concentration": "50 µg/mL", "inhibition": "82.3%"}
{"Compound": "CCCNc1nc2ccccc2n1Cc1ccc(Cl)cc1", "target": "Alpha-2C adrenergic receptor (ADRA2C, Homo sapiens, UniProt P18825)", "read-out": "ligand displacement", "concentration": "10 µM", "inhibition": "84.8%"}
{"Compound": "CN(C)C1CCN(CC#Cc2nn(C3CCCC3)c3nc(NCc4ccccc4)ncc23)C1 (stereo not shown)", "target": "Inhibitor of nuclear factor kappa-B kinase subunit beta (IKBKB, Homo sapiens, UniProt O14920)", "read-out": "enzyme activity", "action": "inhibitor", "technique": "FRET", "concentration": "0.1 µM", "inhibition": "-1%"}
{"Compound": "O=C(CSc1nc2nccnc2c(=O)n1CCc1ccccc1)Nc1nccs1", "target": "PIK3C3", "read-out": "enzyme activity", "action": "inhibitor", "concentration": "10 µM", "inhibition": "28%"}
{"Compound": "O=C(c1ccc(F)cc1)N(Cc1ccccc1)C1CCCCC1", "target": "NR3C1", "read-out": "cell-free assay", "concentration": "10 µM", "inhibition": "9%"}
{"Compound": "CCN(CC)c1ccc(C2Nc3ccc(C(=O)c4ccccc4)cc3NC3=C2C(=O)CC(C)(C)C3)cc1 (stereo not shown)", "target": "Prostaglandin E2 receptor EP3 subtype (PTGER3, Homo sapiens, UniProt P43115)", "read-out": "ligand displacement", "technique": "radioligand", "concentration": "10 µM", "inhibition": "12%"}
{"Compound": "CNc1cc(Oc2cc(C(=O)Nc3cc(N4CCN(C)CC4)cc(C(F)(F)F)c3)ccc2C)ncn1", "target": "PAN2-PAN3 deadenylation complex subunit PAN3 (Homo sapiens, UniProt Q58A45)", "read-out": "target engagement in cells", "action": "inhibitor", "technique": "chemoproteomics", "cells": "Huh-7", "concentration": "1 µM", "inhibition": "-39.3%"}
{"Compound": "Cc1ccc(C(C)C)cc1NC(=O)COC(=O)c1ccc(O)cc1O", "target": "TYR", "read-out": "enzyme activity", "action": "inhibitor", "concentration": "50 µg/mL", "inhibition": "66.7%"}
{"Compound": "CCN(CC)CCNC(=O)c1c(C)[nH]c(/C=C2\\C(=O)Nc3ccc(F)cc32)c1C", "target": "Mitogen-activated protein kinase 14 (MAPK14, Homo sapiens, UniProt Q16539)", "read-out": "enzyme activity", "action": "inhibitor", "concentration": "0.3 µM", "inhibition": "-11%"}
{"Compound": "Cc1ccc(C(C)C)cc1NC(=O)COC(=O)/C=C/c1ccccc1O", "target": "TYR", "read-out": "enzyme activity", "action": "inhibitor", "concentration": "50 µg/mL", "inhibition": "53.7%"}
{"Compound": "CC(C)CCn1c(SCC(=O)Nc2ccccc2C(F)(F)F)nc2nccnc2c1=O", "target": "PIK3C3", "read-out": "enzyme activity", "action": "inhibitor", "concentration": "10 µM", "inhibition": "< 20%"}
{"Compound": "O=C1OC[C@H]2OC(=O)c3cc(O)c(O)c(O)c3-c3c(O)c(O)c(O)c4c3C(=O)O[C@H]([C@H]3OC(=O)c5c-4c(O)c(O)c(O)c5[C@H]3O)[C@@H]2OC(=O)c2cc(O)c(O)c(O)c2-c2c1cc(O)c(O)c2O", "target": "Si", "read-out": "enzyme activity", "action": "inhibitor", "concentration": "25 µg/mL", "inhibition": "25.7%"}
{"Compound": "Cn1cnc(Br)c1C1=CN(c2ncnc3[nH]cnc23)CCS1", "target": "cAMP-dependent protein kinase catalytic subunit beta (PRKACB, Homo sapiens, UniProt P22694)", "read-out": "enzyme activity", "action": "inhibitor", "technique": "radiometric", "concentration": "2 µM", "inhibition": "91.3%"}
{"Compound": "Ic1cccc2cnccc12", "target": "NAD(+) hydrolase SARM1 (SARM1, Homo sapiens, UniProt Q6SZW1)", "read-out": "enzyme activity", "action": "inhibitor", "concentration": "10 µM", "inhibition": "100%"}
{"Compound": "Cc1ccc(Nc2nccc(N(C)c3ccc4c(C)n(C)nc4c3)n2)cc1S(N)(=O)=O", "target": "Abl2", "read-out": "enzyme activity", "action": "inhibitor", "concentration": "0.3 µM", "inhibition": "38%"}
{"Compound": "CN1CC(Oc2cnc(C#N)cc2-c2ccn3nc(NC(=O)C4CC4)cc3c2)C1", "target": "Eukaryotic translation initiation factor 2-alpha kinase 1 (EIF2AK1, Homo sapiens, UniProt Q9BQI3)", "read-out": "enzyme activity", "action": "inhibitor", "concentration": "1 µM", "inhibition": "-8%"}
{"Compound": "CNC(=O)c1cc(Oc2ccc(NC(=O)Nc3ccc(Cl)c(C(F)(F)F)c3)cc2)ccn1", "target": "Abl2", "read-out": "enzyme activity", "action": "inhibitor", "concentration": "10 µM", "inhibition": "61%"}
{"Compound": "COc1cc(NC(C)=O)c(Cl)cc1C(=O)Nc1nccs1", "target": "NR3C1", "read-out": "cell-free assay", "concentration": "10 µM", "inhibition": "11%"}
{"Compound": "O=C(Nc1ccc(S(=O)(=O)N2CCC(Cl)CC2)cc1)c1ccc([N+](=O)[O-])o1", "target": "ESR1", "read-out": "ligand displacement", "technique": "radioligand", "concentration": "10 µM", "inhibition": "0%"}
{"Compound": "O=C(c1ccc(Cl)cc1)N(Cc1ccccc1)C1CCCCC1", "target": "ESR1", "read-out": "cell-free assay", "concentration": "10 µM", "inhibition": "-2.9%"}
{"Compound": "CCN(Cc1ccccc1C(F)(F)F)C(=O)C1CCN(S(=O)(=O)c2ccc3[nH]ncc3c2)CC1", "target": "NR3C1", "read-out": "ligand displacement", "technique": "radioligand", "concentration": "10 µM", "inhibition": "1%"}
